High-throughput results deposited in PubChem BioAssay by several laboratories.
Sampled rows, rich in hits. Any-hit rate of the full collection: about 2.7%.
Rev-erbA mod = modulators of Rev-erb alpha DNA binding, primary screen, biochemical, FITC-DNA, fluorescence polarization, uHTS | Nuclear receptor subfamily 1 group D member 1 (Homo sapiens), P20393 | Rev-erbα–FITC-DNA binding, 90 min | activity, % at 10 µM | 370,000 tested, 0.79% active | AID 1259318, 2017;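 active = activity above about 14%, limit read from the data; passing the limit was not always enough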;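 note: 0% = DMSO wells with 35 nM protein and 100% = DMSO wells with 750 nM protein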
Target sequence (P20393 whole entry, looked up): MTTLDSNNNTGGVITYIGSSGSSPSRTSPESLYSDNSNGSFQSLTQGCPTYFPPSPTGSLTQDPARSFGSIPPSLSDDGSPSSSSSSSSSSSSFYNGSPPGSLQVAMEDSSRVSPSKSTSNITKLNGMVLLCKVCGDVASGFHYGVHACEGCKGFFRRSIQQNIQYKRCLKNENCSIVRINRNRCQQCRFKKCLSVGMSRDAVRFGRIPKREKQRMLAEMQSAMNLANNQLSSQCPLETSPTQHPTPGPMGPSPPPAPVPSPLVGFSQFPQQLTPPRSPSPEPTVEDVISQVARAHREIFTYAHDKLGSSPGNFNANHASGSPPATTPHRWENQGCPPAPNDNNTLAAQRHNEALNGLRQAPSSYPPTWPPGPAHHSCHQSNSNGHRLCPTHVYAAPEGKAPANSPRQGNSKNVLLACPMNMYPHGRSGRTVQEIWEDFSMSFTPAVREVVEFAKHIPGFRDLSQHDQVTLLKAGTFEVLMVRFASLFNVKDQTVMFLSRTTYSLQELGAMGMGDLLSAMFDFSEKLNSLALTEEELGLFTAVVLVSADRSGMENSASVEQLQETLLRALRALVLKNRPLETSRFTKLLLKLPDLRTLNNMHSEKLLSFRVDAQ
sPLA2-III inh = human group III sPLA2 inhibitors, primary screen, biochemical, QFRET, BODIPY PC-A2 liposome substrate; Group 3 secretory phospholipase A2 (Homo sapiens), Q9NZ20; QFRET BODIPY PC-A2 liposome hydrolysis, fluorescence; inhibition, % at 12.2 µM; 370,000 tested, 0.56% active;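 active = inhibition above mean plus 3 SD of compounds lying within the high and low control bounds, cut at about 19% in these data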;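 note: 0% = median of test compound wells and 100% = no enzyme DMSO wells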
ASAP1 inh = inhibitors of human ASAP1 ArfGAP activity, primary screen, biochemical, fluorescence polarization. Arf-GAP with SH3 domain, ANK repeat and PH domain-containing protein 1 (Homo sapiens), …. ASAP1-stimulated ARF1 GTP hydrolysis, GDP FP detection. inhibition, % at 16.5 µM. 360,000 tested, 0.19% active; in the data active = inhibition above about 25%;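 note: 0% = vehicle with enzyme and substrate and 100% = no enzyme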
ARFGAP1 inhibitor = inhibitors of rat ARFGAP1 GAP activity, primary screen, biochemical, fluorescence polarization, GDP tracer; ADP-ribosylation factor GTPase-activating protein 1 (Rattus norvegicus), Q62848; Arfgap1-stimulated ARF1 GTP hydrolysis, GDP FP detection; inhibition, % at 16.5 µM; 360,000 tested, 0.26% active; AID 651572, 2012;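 active = inhibition above a per-plate limit, mean inhibition of low control wells plus 3 SD, cut at about 25% in these data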;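 note: 0% = DMSO wells with enzyme and 100% = wells lacking Arfgap1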
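Replicates: Single well per compound | Assay system: Truncated rat Arfgap1 GAP domain | Control set: No-Arfgap1 wells (100%) versus DMSO full-reaction wells (0%) | Times: Enzyme reaction 120 min at 25 °C after 20 min preincubation | Reagent: Human ARF1(Δ1-17)-GTP substrate | Measured by: Tracer-displacement fluorescence polarization with EDTA stop, 620/688 nm | Measure: Percent inhibition of Arfgap1-stimulated GTP hydrolysis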
MsrA act = bovine MsrA enzyme activators, primary screen, biochemical, absorbance, HTS; Methionine sulfoxide reductase A (Bos taurus); purified bovine MsrA, absorbance read-out; activation, % at 10.6 µM; 360,000 tested, 0.3% active; in the data active = activation above about 7.5%;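 note: 0% = vehicle and 100% = reference activator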
MsrA inhibitor = bovine MsrA enzyme inhibitors, primary screen, biochemical, absorbance, HTS. purified bovine MsrA, absorbance read-out. 360,000 tested, 0.75% active. inhibition, % at 15.5 µM;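 note: 0% = vehicle wells with enzyme and 100% = reference inhibitor wells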
MsrA conf = bovine MsrA inhibitors, retest, confirmation, biochemical, absorbance, HTS. shares compounds with MsrA inhibitor. purified bovine MsrA, absorbance read-out. inhibition, % at 15.5 µM. 2,300 tested, 41% active;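 note: coupled to thioredoxin reductase with NADPH and selenocystamine and DMSO as substrate; 0% = vehicle only and 100% = full effect of reference inhibitor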
hGIII sPLA2 conf = human group III sPLA2 inhibitors, confirmation, biochemical, QFRET, triplicate; shares compounds with sPLA2-III inh; recombinant hGIII-sPLA2, BODIPY PC-A2 QFRET fluorescence; inhibition, % at 12.2 µM; 2,000 tested, 34% active;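 active = mean inhibition across triplicates above the hit cutoff set in the earlier primary screen, cut at about 19% in these data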;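 note: 0% = enzyme with DMSO and 100% = DMSO wells lacking enzyme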
BODIPY interf = 535nm fluorescence optical interference, confirmation, artefact control for HGIII-sPLA2 inhibitor project, biochemical, QFRET; BODIPY FL product fluorescence interference; shares compounds with sPLA2-III inh; AID 743282, 2014; 2,000 tested, 8.5% active; inhibition, % at 12.2 µM;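 active = average inhibition above the solvent-only control mean plus 3 SD, cut at about 6% in these data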;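 note: 0% = DMSO with substrate plus product and 100% = DMSO with substrate alone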
BODIPY interf DR = 535nm fluorescence optical interference, dose response, artefact control for HGIII-sPLA2 inhibitor project, biochemical, QFRET | AID 743455, 2014 | 240 tested, under 10 active | shares compounds with sPLA2-III inh | BODIPY FL product fluorescence interference, cell-free | IC50, µM;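 active = IC50 at or below 10 µM; inactive = IC50 above 10 µM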
An asterisk follows results filed as active; x = no result given. Cut-off read from the data, not from the text of the source, unless noted: active = inhibition above about 4.5%; inactive = the rest.

SMILES	Rev-erbA mod	sPLA2-III inh	ASAP1 inh	ARFGAP1 inhibitor	MsrA act	MsrA inhibitor	MsrA conf	others
COc1cc(/C=C/C(=O)OC(C)C(=O)Nc2c(C)n(C)n(-c3ccccc3)c2=O)ccc1O (stereo not drawn)	2	12	2	11	-7	5.9*	3
COC(=O)[C@]12C[C@H](CC(=O)NCC3CCCCC3)C(=O)N(Cc3cccc4ccccc34)C1=C[C@H](C1CCCC1)O[C@@H]2C	4	9	x	x	x	x	x
COc1ccc(C(=O)N/N=C/c2sc(=O)n(Cc3cccc(C(=O)O)c3)c2Cl)cc1	-3	10	8	4	-3	9.0*	5.6*
COc1ccc(/C=C/C(=O)NC(=S)NNC(=O)c2ccco2)cc1	3	25*	3	-2	1	5.5*	4.9*	hGIII sPLA2 conf=53*;BODIPY interf=-8;BODIPY interf DR=>122
C=CCOc1cccc(/C=C\c2nc(O)c([N+](=O)[O-])c(=O)[nH]2)c1	-7	2	-11	-3	-2	4.8*	4
CCn1c(=O)n(CC(=O)N2CCCC2)c(=O)c2ccccc21	2	0	x	x	x	x	x
CCCCNC(=O)C[C@H]1C[C@@]2(C(=O)OC)C(=C[C@H](C3CCCC3)O[C@@H]2C)N(Cc2cccc3ccccc23)C1=O	0	-11	x	x	x	x	x
COc1cc(/C=C(/C(=O)c2cccs2)c2nc3ccccc3[nH]2)cc(OC)c1O	-3	-1	-4	10	-6	5.5*	4
O=C(CN1C(=O)c2cccc3cccc1c23)N1CCN(c2ccccc2)CC1	17	1	0	-7	-4	2	x
COc1ccccc1N1CCN(c2ccc3cc(S(=O)(=O)N4CCCCC4)ccc3n2)CC1	-8	7	14	-3	-2	1	x
CC(C)C[C@@H]1COc2cc(Br)ccc2S(=O)(=O)N1Cc1cn(Cc2ccccc2)nn1	-7	9	x	x	x	x	x
COc1cc(/C=N/N=C(\N)c2nonc2N)ccc1O	-3	25*	-10	5	-6	5.5*	4	hGIII sPLA2 conf=1;BODIPY interf=-7
O=C(/C=C/c1ccco1)Nc1cccc(S(=O)(=O)N2CCOCC2)c1	5	-5	-11	-8	-6	2	x
CCCCn1c(-c2csc3c2CCCC3)n[nH]c1=S	1	19	2	-12	x	1	x
O=C(c1ccc(Cl)c(Cl)c1)N1CCC(Oc2cccnc2)CC1	4	1	x	x	x	x	x
O=C(N/N=C/c1ccc([N+](=O)[O-])o1)c1cc(-c2ccc(-c3ccccc3)cc2)nc2ccccc12	-2	0	-7	-2	0	1	x
CCOCCCNC(=O)/C(C#N)=C/c1ccc(C)o1	-3	0	4	1	-4	7.0*	4
O=C(NC(=S)NNC(=O)c1cc2ccccc2cc1O)c1ccco1	1	21*	1	0	-8	6.5*	4	hGIII sPLA2 conf=28*;BODIPY interf=2;BODIPY interf DR=>122
Cc1ccsc1/C=N/NC(=O)c1ccccn1	7	13	-4	-4	-3	5.7*	4
COc1c(C(C)(C)C)cc(S(=O)(=O)N2c3ccccc3C[C@H]2C)cc1C(C)(C)C	4	6	x	x	x	x	x
CCOc1ccccc1Nc1cc2n(c(=O)n1)CCc1cc(OC)c(OC)cc1-2	-1	82*	10	11	-1	6.9*	4	hGIII sPLA2 conf=5;BODIPY interf=-16
COc1cccc(/C=N/NC(=O)c2cc3c(OC)cccc3[nH]2)c1OC	5	-13	10	5	-4	5.3*	3
C=CCNC1=C(Cl)C(=O)N(Cc2ccccc2)C1=O	1	-1	8	-1	-4	1	x
CN(C)/C(CN1CCN(C=O)CC1)=C1\N=C(c2ccccc2)OC1=O	-3	2	9	-7	-6	6.0*	5.3*
O=S1(=O)CC(N2CCCCC2)CN1Cc1cn(Cc2ccc(C(F)(F)F)cc2)nn1 (stereo not drawn)	1	1	3	-1	-3	-1	x
SMILES	Rev-erbA mod	sPLA2-III inh	ASAP1 inh	ARFGAP1 inhibitor	MsrA act	MsrA inhibitor	MsrA conf	others
Cn1c(=O)c(=O)n(C)c2cc(N3CCCCC3)c(NS(=O)(=O)c3ccc([N+](=O)[O-])cc3)cc21	-2	21*	-4	-2	-2	4.8*	2	hGIII sPLA2 conf=12;BODIPY interf=-3
Cc1ccc(C(=O)NCC(=O)NCC(=O)OCC(=O)c2ccc(F)cc2)cc1	0	27*	-8	10	-4	52*	0	hGIII sPLA2 conf=3;BODIPY interf=-11
N#Cc1ccc(-c2cccnc2)nc1SCC(=O)Nc1sc2c(c1C#N)CCC2	-14	x	x	x	-2	x	x
Cc1ccc(/C=C/C(=O)Nc2cccc(S(=O)(=O)N3CCOCC3)c2)o1	2	-1	1	-14	-6	5.0*	4.9*
COc1cc(C(=O)Nc2ccc3c(c2)Cc2cc(NC(=O)c4cc(OC)c(OC)c(OC)c4)ccc2-3)cc(OC)c1OC	7	8	2	1	-3	0	x
COc1cc(/C=N/Nc2nc3ccccc3[nH]c2=O)ccc1O	-1	3	-3	1	-5	1	x
CCN(C(=O)CSc1nnc(-c2cccnc2)n1Cc1ccco1)c1ccccc1C	-7	3	x	x	x	x	x
CCCn1c(=O)c(C(=O)NNC(=O)c2ccccc2[N+](=O)[O-])c(O)c2ccccc21	3	14	0	2	-1	2	x
CC1(C)CC(=O)C2=C(C1)Nc1ccccc1NC2c1ccc2c(c1)OCO2 (stereo not drawn)	2	-2	-15	-1	-2	6.6*	4
